Shown are actives, neighbours in structure and some others; about 4.1% of the full set was active somewhere.
NF-kB neuron act: compounds increasing NF-kB expression in human neuronal cells. NF-kB reporter expression; active compounds read high. fold change at 12.5 µM. hit rate 1.6% among 190,000. AID 1239; in the data active means fold change above about 3.3
STAT1 act: activators of IFN-gamma induced STAT1 signaling. NIH 3T3 STAT1-luciferase reporter, luminescence; 100% = IFN-gamma alone, no compound. activation (% of control), % at 5.5 µM. hit rate 2.6% among 200,000;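 active means activation above the screen-wide mean activation plus 3 SD, cut at about 130% in these data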
FLuc inhib CS: Photinus pyralis luciferase inhibition counter-screen; ATPLite firefly luciferase biochemical luminescence, 10 min; inhibition, % at 10 µM; hit rate 1.5% among 200,000;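 active means inhibition above about 50% when tested at 10 µM, limit read from the data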
Target sequence (P08659 whole entry, looked up): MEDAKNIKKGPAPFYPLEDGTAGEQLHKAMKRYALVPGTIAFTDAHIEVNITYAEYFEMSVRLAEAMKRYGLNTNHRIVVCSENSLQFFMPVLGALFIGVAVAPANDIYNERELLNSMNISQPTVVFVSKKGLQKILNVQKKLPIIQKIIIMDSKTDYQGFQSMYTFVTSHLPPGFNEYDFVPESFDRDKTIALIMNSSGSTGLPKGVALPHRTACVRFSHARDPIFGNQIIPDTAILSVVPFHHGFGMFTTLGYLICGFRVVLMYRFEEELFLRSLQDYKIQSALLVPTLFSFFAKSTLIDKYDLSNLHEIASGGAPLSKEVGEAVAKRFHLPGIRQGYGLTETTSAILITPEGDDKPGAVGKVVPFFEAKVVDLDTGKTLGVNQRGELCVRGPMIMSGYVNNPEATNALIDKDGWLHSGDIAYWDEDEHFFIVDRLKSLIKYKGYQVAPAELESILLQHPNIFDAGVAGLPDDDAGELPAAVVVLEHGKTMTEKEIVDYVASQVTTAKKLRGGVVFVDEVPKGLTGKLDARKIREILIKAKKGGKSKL
FLuc act counter: affects firefly luciferase, flagging false hits in luciferase stimulation screens | activation factor at 10 µM | P08659 | 200,000 tested, under 10 active | AID 1027 | ATPlite luciferase biochemical, luminescence, 10 min; 0 = ATP-free wells, 1 = DMSO control;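 active means luciferase activation factor, scaled between plate controls, of at least 2 with compound at 10 µM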
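assay system = Luciferase/luciferin detection reagent, cell-free biochemical luciferase assay | also added = ATP substrate | times = 10 min post-reagent at room temperature | measured by = luminescence from luciferase reaction | measure = luciferase activation, seen as luminescence increase over controls | benchmarks = low control with PBS replacing ATP, high control enzyme plus ATP without compound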
APP 5'UTR act: APP 5'UTR luciferase reporter activation | hit rate 1% among 190,000 | activation, % at 2 µM | SH-SY5Y APP 5'UTR luciferase reporter, luminescence; zero percent = DMSO vehicle wells | AID 1276;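 active means activation above a set limit, based on mean plus 3 SD of controls, cut at about 140% in these data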
Of the large screens only hits and unclear results are named; the others gave an inactive call.

O=C(c1ccc(-c2ccc([N+](=O)[O-])cc2Cl)o1)N1CCOCC1	STAT1 act 133
Cc1nn(C(=O)c2cc3sccc3[nH]2)c(C)c1C	STAT1 act 138
COc1ccccc1CCNC(=O)c1csc2c1CCCC2	none
COc1cc(C(c2c(C)[nH][nH]c2=O)c2c(C)[nH][nH]c2=O)ccc1OC(=O)c1cccc([N+](=O)[O-])c1	none
CCOc1ccc(NC(=O)c2cccnc2C(=O)O)cc1	none
O=C1NN(c2ccccc2)C(=O)/C1=C/c1coc2ccccc2c1=O	STAT1 act 146
NNc1nc2c(-c3ccc(Cl)cc3)nnn2c2ccccc12	STAT1 act 134.9
COc1ccc(/C=N/n2c(N)nc3ccccc32)cc1OC	FLuc inhib CS 60
CC(=O)N1C(=O)c2cccc3cccc(c23)C(=O)N1C(C)=O	none
COc1cc(C2C(S(=O)(=O)c3ccccc3)CON2C)ccc1OCc1ccc(F)cc1 (stereo not drawn)	NF-kB neuron act 6.6
CCOC(=O)c1c(NC(=O)c2ccco2)sc2c1CCCCC2	none
CCn1cc(Cl)c(C(=O)NNC(=O)CCn2cc([N+](=O)[O-])cn2)n1	none
COc1ccc(NC(=O)c2oc3ccccc3c2NC(=O)C2CC2)cc1	none
Cc1cc(NC(=O)CCC(=O)NNC(=O)c2ccc(C(C)(C)C)cc2)no1	FLuc inhib CS 78
CCCCC(CC)c1nnc(NC(=O)c2cccs2)s1 (stereo not drawn)	none
CC(=O)c1sc(-c2ccccc2Cl)nc1C	none
CC(C)=CC(=O)Nc1nnc(C(C)C)s1	STAT1 act 145
O=C(Nc1ccc(COc2ccccc2)cc1)c1cccc([N+](=O)[O-])c1	none
COc1ccccc1C(=O)Nc1ccc(C(=O)c2ccccc2)cc1	none
Oc1ccc(-c2csc(Nc3ncccn3)n2)cc1O	NF-kB neuron act 12, STAT1 act 133, FLuc inhib CS 53
COCc1nnc(NC(=O)c2ccc(OC)cc2OC)s1	NF-kB neuron act 4.4, FLuc inhib CS 56
CC(=O)OC[C@H]1O[C@@H](Sc2cccc3cccnc23)[C@H](OC(C)=O)[C@@H](OC(C)=O)[C@@H]1OC(C)=O	none
O=C(COC(=O)c1ccccc1[N+](=O)[O-])c1ccc(C2CCCCC2)cc1	FLuc inhib CS 80
CN(C)c1ccc(NC(=O)c2ccc3nsnc3c2)cc1	STAT1 act 144
COc1ccc(C2=NN3C(C2)c2ccccc2OC32C(=O)N(C)c3ccccc32)cc1 (stereo not drawn)	NF-kB neuron act 6, APP 5'UTR act 187
CN=c1scc(-c2ccccc2F)n1/N=C(\C)c1cccnc1	NF-kB neuron act 6, STAT1 act 132, FLuc inhib CS 73, APP 5'UTR act 186
Cc1ccc(C(=O)O/N=C(\N)c2cccc([N+](=O)[O-])c2)cc1	NF-kB neuron act 3.76, STAT1 act 147.4, FLuc inhib CS 96.3, APP 5'UTR act 158.4
CCOC(=O)C(=Cc1ccc(OCc2ccc([N+](=O)[O-])cc2)c(OC)c1)C(=O)OCC	NF-kB neuron act 3.6
CCCn1cc(S(=O)(=O)CC(=O)NC2CCCCC2)c2ccccc21	none
O=C(Nc1ccc([N+](=O)[O-])cn1)c1ccc2c(c1)OCO2	STAT1 act 135
CCCC(=O)Nc1nc2ccc(OCC)cc2s1	NF-kB neuron act 4.3, STAT1 act 150
Cc1ccc(S(=O)(=O)/C(C#N)=C/c2c[nH]c3ccccc23)cc1	none
c1csc(C2Nc3ccccc3-c3nc4ccccc4n32)c1 (stereo not drawn)	none
CCOC(=O)c1ccc(N2Cc3ccccc3C2=NC(=O)c2cccs2)cc1	none
O=C(NCc1cccnc1)/C(=C\c1ccc(-c2cccc(Cl)c2)o1)S(=O)(=O)c1ccccc1	none
CSc1ccc(C(=O)C2CCCN(C(=O)c3nn(C)c(=O)c4ccccc34)C2)cc1 (stereo not drawn)	none
C/C(=N\NC(=O)c1c(C)nc2ccccn12)c1ccco1	STAT1 act 134
Cc1cc(C)nc(N/N=C/c2ccccc2)n1	none
O=c1n(-c2ccc(Br)cc2)cnn1-c1ncccc1[N+](=O)[O-]	STAT1 act 130
O=C(Nc1ccc(OC(F)F)c(Cl)c1)c1ccccn1	NF-kB neuron act 9.4, STAT1 act 146, APP 5'UTR act 139
CC(C)Oc1ccc(CNCCC2(C(C)C)CCOC(C)(C)C2)cc1 (stereo not drawn)	none
O=C(Cc1sc(Nc2ccccc2)nc1-c1ccccc1)NCc1ccccn1	STAT1 act 130
O=C(COc1ccc2ccccc2c1)Nc1nccs1	NF-kB neuron act 6.5, FLuc inhib CS 84, APP 5'UTR act 190
COc1ccc(C2C(C#N)=C(N)Nc3onc(C(C)(C)C)c32)c(OC)c1 (stereo not drawn)	none
O=C(NCc1ccco1)c1ccc([N+](=O)[O-])o1	NF-kB neuron act 5.63
N/C(=N\OC(=O)c1ccc(Br)o1)c1cccnc1	STAT1 act 130.7
NC(=O)c1c(NC(=O)c2ccco2)sc2c1CCC2	STAT1 act 150
Cc1nc(NC(=S)Nc2ccccc2)sc1C	NF-kB neuron act 4.8, APP 5'UTR act 140
C=CCNc1ncnc2c1cnn2-c1cccc(C)c1	NF-kB neuron act 4.97, STAT1 act 141.5, APP 5'UTR act 211.9
CCOC(=O)C1CCN(C(=O)c2ccccc2NS(=O)(=O)c2cc(C)ccc2C)CC1	none
CN1OCC(S(=O)(=O)c2ccccc2)C1c1ccccc1 (stereo not drawn)	none
Cc1ccc(C(=O)Nc2nc3ccccc3c(=O)s2)cc1	FLuc inhib CS 80
CCOc1ccc(NC(=O)c2ccccc2OCC(=O)c2ccccc2)cc1	FLuc inhib CS 61
Nc1nnc(SCC(=O)N2CCc3ccccc32)n1-c1ccccc1	none
COC(=O)c1cccc(NC(=O)c2onc3c2CCCC3)c1	NF-kB neuron act 10, STAT1 act 150, FLuc inhib CS 62
CC(=O)NC(CCS(C)(=O)=O)C(=O)Nc1cc(C)on1 (stereo not drawn)	none (no result: NF-kB neuron act)
O=C(/C=C/Nc1ccc(F)cc1F)c1cccs1	NF-kB neuron act 3.8, FLuc inhib CS 98
Cc1ccc2nc(-c3sc4nc(C)ccc4c3N)[nH]c2c1	NF-kB neuron act 5.9, FLuc inhib CS 62
COc1cccc(C(=O)Nc2nnc(C(C)C)s2)c1	STAT1 act 136, APP 5'UTR act 198 (no result: NF-kB neuron act)
COc1ccc(C(CC(=O)NCc2ccccc2)Sc2n[nH]c(-c3ccccc3)n2)cc1 (stereo not drawn)	none
N/C(=N\OC(=O)COc1ccc(Br)cc1Cl)c1cccnc1	none
c1ccc(C2=NNC(=NC3CC3)SC2)cc1	FLuc inhib CS 62
CCOc1ccc(OCC)c(NC(=O)CC2Oc3ccc(C)cc3NC2=O)c1 (stereo not drawn)	none
Cc1cc(OC(=O)c2ccc3ccccc3c2)c([N+](=O)[O-])c(=O)[nH]1	none
CC(=O)c1ccc(N=Nc2ccc(N(C)C)cc2)cc1	NF-kB neuron act 3.9, FLuc inhib CS 53
COC(=O)C1C(c2ccc(OC)c(OC)c2)NC(c2ccc(OC)c(OC)c2)C(C(=O)OC)S1(=O)=O (stereo not drawn)	none
CSc1ccc(C2c3[nH]c4ccccc4c3CCN2C(=O)c2cc(C)n(C)n2)cc1 (stereo not drawn)	STAT1 act 132
O=C1C(=O)c2ccccc2C(O)=C1c1ccccc1F	none (no result: NF-kB neuron act, STAT1 act, FLuc inhib CS, FLuc act counter)
COc1cccc(NC(=O)c2csc3c2CCCC3)c1	STAT1 act 144.9
CC12C=CC3(O1)C(C(=O)N1CCCOC13)C2C(=O)O (stereo not drawn)	none
CC(=O)c1sc(NC(=O)c2ccc(C(C)(C)C)cc2)nc1C	STAT1 act 130
COc1cc(/C=C/c2cc(C(=O)O)c3ccccc3n2)cc(OC)c1O	none
COCCCn1c(SCc2nnc(-c3ccccc3)o2)nc2sc3c(c2c1=O)CCC3	none
CCCCSc1ncc(C(=O)OCC)c(N)n1	NF-kB neuron act 6.8, STAT1 act 139, APP 5'UTR act 164
Cc1cccc(Nc2nc(-c3ccncc3)cs2)c1	STAT1 act 130
O=C(Nc1nc(=O)c2ccccc2s1)c1ccccc1	NF-kB neuron act 3.6, STAT1 act 138, FLuc inhib CS 60
O=C(CCc1nnc(-c2ccc(-c3ccccc3)cc2)o1)N1CCCCC1	none (no result: NF-kB neuron act)

Screening data (PubChem BioAssay)
